# Measured values as given in ChEMBL document CHEMBL1122366, “Potential antiatherosclerotic agents. 3. Substituted benzoic and non benzoic acid analogues of cetaben” (1983).
# Assays:
# [1] = test system: Rattus norvegicus; test: In vivo sterol lowering activity when dosed as 0.03 % of the diet; format: functional
# Summary of the method: (§1)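 Normal rats were dosed in the diet. Serum sterol and triglyceride levels were measured and expressed as the mean percent of control values. Significance versus control was reported at p < 0.05, 0.01 and 0.001.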
# [2] = test system: Rattus norvegicus; test: In vivo triglyceride lowering activity when dosed as 0.01 % of the diet; format: functional; summary of the method: as §1
# [3] = test system: Rattus norvegicus; test: In vivo triglyceride lowering activity dosed at 0.10 % of the diet.; format: functional; summary of the method: as §1
# [4] = test system: Rattus norvegicus; test: In vivo triglyceride lowering activity when dosed at 0.05 % of the diet
# [5] = test system: Rattus norvegicus; test: In vivo sterol lowering activity when dosed as 0.01 % of the diet; format: functional; summary of the method: as §1
# [6] = test system: Rattus norvegicus; test: In vivo sterol lowering activity at dose of 0.10 % of the diet; format: functional; summary of the method: as §1
# [7] = test system: Rattus norvegicus; test: In vivo triglyceride lowering activity when dosed as 0.025 % of the diet
# [8] = target: T1, Sterol O-acyltransferase 1 (Rattus norvegicus) (UniProt O70536); test: In vitro inhibition of acyl coenzyme A:cholesterol acyltransferase; parameters: concentration or dose not given beside the values; conditions: concentration not given here
# T1 sequence (whole entry): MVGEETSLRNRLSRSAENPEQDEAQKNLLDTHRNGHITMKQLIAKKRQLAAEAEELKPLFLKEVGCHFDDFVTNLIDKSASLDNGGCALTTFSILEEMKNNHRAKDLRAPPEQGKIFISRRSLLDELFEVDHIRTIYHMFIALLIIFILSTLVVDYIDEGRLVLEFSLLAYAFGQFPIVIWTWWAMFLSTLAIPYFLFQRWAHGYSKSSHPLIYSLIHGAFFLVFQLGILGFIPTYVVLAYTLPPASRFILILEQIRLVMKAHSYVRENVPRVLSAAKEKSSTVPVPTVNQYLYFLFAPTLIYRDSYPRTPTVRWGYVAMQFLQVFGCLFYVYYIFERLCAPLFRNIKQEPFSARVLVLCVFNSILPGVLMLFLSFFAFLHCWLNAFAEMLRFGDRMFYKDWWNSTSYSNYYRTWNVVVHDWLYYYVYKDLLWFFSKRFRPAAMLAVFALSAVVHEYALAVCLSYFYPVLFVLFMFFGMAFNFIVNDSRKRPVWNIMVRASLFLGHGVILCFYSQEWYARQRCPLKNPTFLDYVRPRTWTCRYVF
# Summary of the method: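 Enzyme fatty acyl-CoA:cholesterol acyltransferase (ACAT), assayed in vitro at a single drug concentration of 5.2 μg/mL. The value is the mean percent inhibition of enzyme activity.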
# [9] = test system: Rattus norvegicus; test: In vivo triglyceride lowering activity when dosed at 0.03 % of the diet; format: functional; summary of the method: as §1
Structure (SMILES),"serum sterol level, percent of control [1] [%]","serum triglyceride level, percent of control [2] [%]","serum triglyceride, percent of control [3] [%]",Diet [4] [%],"serum sterol level, % of control [5] [%]","serum sterol level, percent of control [6] [%]",Diet [7] [%],inhibition [8] [%],"serum triglyceride level, percent of control [9] [%]"
CCCCCCCCCCCCCCCCNc1ccc(C(=O)O)c(OC)c1,105,75,77,<66,104,98,–,–,–
CCCCCCCCCCCCCCCCNc1ccc(C(=O)CCC(=O)O)cc1,100,–,<66,–,116,109,<82,16,<72
CCCCCCCCCCCCCCCCNc1ccc(C(=O)NCC(O)CO)cc1 (stereo not drawn),88,114,<48,–,99,<72,–,< 61,<73
CCCCCCCCCCCCCCCCNc1ccc(C(=O)Nc2ccc(C(=O)O)cc2)cc1,<87,85,103,–,95,100,–,12,121
CCCCCCCCCCCCCCCCN(CC(=O)OCC)c1ccc(C(=O)OC)cc1,100,113,104,–,106,104,–,12,97
CCCCCCCCCCCCCCCCNc1ccc(C(=O)C(C)C(=O)OCC)cc1 (stereo not drawn),87,87,<66,–,100,<73,–,21,88
CCCCCCCCCCCCCCCCNc1ccc(C(=O)OCC(CO)OC(C)=O)cc1 (stereo not drawn),85,90,<47,–,118,86,–,28,<71
